Test: Treatment-emergent adverse events, tolerability
Assay type: in vivo, healthy men
Procedure, shortened: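 Healthy men received single oral tablet doses (part 1: 1–225 mg; part 2: 10, 50 mg) or placebo under double-blind randomisation. Treatment-emergent adverse events were recorded along with clinical laboratory tests, ECG, oral temperature, vital signs and physical examinations, through follow-up.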

CC(C)(O)c1ccccc1-c1ccc2[nH]c(/C=C/c3ccc(C(F)(F)F)cc3)nc2c1 [JNJ-39439335, trans-2-(2-{2-[2-(4-Trifluoromethyl-phenyl)-vinyl]-1H-benzimidazol-5-yl}-phenyl)-propan-2-ol]
≥ 10 mg: Doses at which thermohypoesthesia occurred (in vivo)
5 (83) n (%): TEAE Pyrexia (part 1, 10 mg (N = 6)) | TEAE Feeling hot (part 1, 15 mg (N = 6)) | TEAE Thermohypoesthesia (part 1, 15 mg (N = 6))
6 (100) n (%): Total no. participants with AEs (part 1, 10 mg (N = 6)) | Total no. participants with AEs (part 1, 15 mg (N = 6)) | Total no. participants with AEs (part 1, 15 mg R (N = 6))
7 participants: Participants with minor or first-degree burns on the hand or the mouth (of 79 participants receiving JNJ-39439335)
4 (67) n (%): TEAE Pyrexia (part 1, 5 mg (N = 6)) | Total no. participants with AEs (part 1, 5 mg (N = 6)) | TEAE Feeling cold (part 1, 15 mg (N = 6)) | TEAE Pyrexia (part 1, 15 mg (N = 6))
1 (17) n (%): TEAE Dizziness postural (part 1, 1 mg (N = 6)) | TEAE Fatigue (part 1, 1 mg (N = 6)) | TEAE Headache (part 1, 2 mg (N = 6)) | TEAE Hematoma (part 1, 2 mg (N = 6)) | TEAE Hypoesthesia (part 1, 2 mg (N = 6)) | TEAE Feeling cold (part 1, 5 mg (N = 6)) | TEAE Feeling hot (part 1, 5 mg (N = 6)) | TEAE Dizziness (part 1, 10 mg (N = 6)) | TEAE Headache (part 1, 10 mg (N = 6)) | TEAE Hyperhidrosis (part 1, 10 mg (N = 6)) | TEAE Nausea (part 1, 10 mg (N = 6)) | TEAE Paresthesia (part 1, 10 mg (N = 6)) | TEAE Pruritus (part 1, 10 mg (N = 6)) | TEAE Dizziness (part 1, 15 mg (N = 6)) | TEAE Dizziness postural (part 1, 15 mg (N = 6)) | TEAE Dysgeusia (part 1, 15 mg (N = 6)) | TEAE Pruritus (part 1, 15 mg (N = 6)) | TEAE Hypoesthesia (part 1, 15 mg R (N = 6))
3 (50) n (%): Total no. participants with AEs (part 1, 2 mg (N = 6)) | TEAE Thermohypoesthesia (part 1, 10 mg (N = 6)) | TEAE Hyperhidrosis (part 1, 15 mg (N = 6)) | TEAE Feeling cold (part 1, 15 mg R (N = 6)) | TEAE Feeling hot (part 1, 15 mg R (N = 6))
2 (40) n (%): TEAE Back pain (part 1, 30 mg (N = 5))
2 (33) n (%): Total no. participants with AEs (part 1, 1 mg (N = 6)) | TEAE Dizziness postural (part 1, 10 mg (N = 6)) | TEAE Orthostatic hypotension (part 1, 10 mg (N = 6)) | TEAE Rhinitis (part 1, 10 mg (N = 6)) | TEAE Hypogeusia (part 1, 15 mg (N = 6)) | TEAE Paresthesia (part 1, 15 mg (N = 6)) | TEAE Paresthesia (part 1, 15 mg R (N = 6)) | TEAE Pyrexia (part 1, 15 mg R (N = 6)) | TEAE Thermohypoesthesia (part 1, 15 mg R (N = 6))
0 n (%): TEAE Agusia (part 1, 1 mg (N = 6)) | TEAE Back pain (part 1, 1 mg (N = 6)) | TEAE Burning sensation (part 1, 1 mg (N = 6)) | TEAE Chills (part 1, 1 mg (N = 6)) | TEAE Dizziness (part 1, 1 mg (N = 6)) | TEAE Dysgeusia (part 1, 1 mg (N = 6)) | TEAE Feeling cold (part 1, 1 mg (N = 6)) | TEAE Feeling hot (part 1, 1 mg (N = 6)) | TEAE Headache (part 1, 1 mg (N = 6)) | TEAE Hematoma (part 1, 1 mg (N = 6)) | TEAE Hyperhidrosis (part 1, 1 mg (N = 6)) | TEAE Hypoesthesia (part 1, 1 mg (N = 6)) | TEAE Hypogeusia (part 1, 1 mg (N = 6)) | TEAE Nausea (part 1, 1 mg (N = 6)) | TEAE Paresthesia (part 1, 1 mg (N = 6)) | TEAE Pruritus (part 1, 1 mg (N = 6)) | TEAE Pyrexia (part 1, 1 mg (N = 6)) | TEAE Rhinitis (part 1, 1 mg (N = 6)) | TEAE Thermal burn (part 1, 1 mg (N = 6)) | TEAE Thermohypoesthesia (part 1, 1 mg (N = 6)) | TEAE Agusia (part 1, 2 mg (N = 6)) | TEAE Back pain (part 1, 2 mg (N = 6)) | TEAE Burning sensation (part 1, 2 mg (N = 6)) | TEAE Chills (part 1, 2 mg (N = 6)) | TEAE Dizziness (part 1, 2 mg (N = 6)) | TEAE Dizziness postural (part 1, 2 mg (N = 6)) | TEAE Dysgeusia (part 1, 2 mg (N = 6)) | TEAE Fatigue (part 1, 2 mg (N = 6)) | TEAE Feeling cold (part 1, 2 mg (N = 6)) | TEAE Feeling hot (part 1, 2 mg (N = 6)) | TEAE Hyperhidrosis (part 1, 2 mg (N = 6)) | TEAE Hypogeusia (part 1, 2 mg (N = 6)) | TEAE Nausea (part 1, 2 mg (N = 6)) | TEAE Paresthesia (part 1, 2 mg (N = 6)) | TEAE Pruritus (part 1, 2 mg (N = 6)) | TEAE Pyrexia (part 1, 2 mg (N = 6)) | TEAE Rhinitis (part 1, 2 mg (N = 6)) | TEAE Thermal burn (part 1, 2 mg (N = 6)) | TEAE Thermohypoesthesia (part 1, 2 mg (N = 6)) | TEAE Agusia (part 1, 5 mg (N = 6)) | TEAE Back pain (part 1, 5 mg (N = 6)) | TEAE Burning sensation (part 1, 5 mg (N = 6)) | TEAE Chills (part 1, 5 mg (N = 6)) | TEAE Dizziness (part 1, 5 mg (N = 6)) | TEAE Dizziness postural (part 1, 5 mg (N = 6)) | TEAE Dysgeusia (part 1, 5 mg (N = 6)) | TEAE Fatigue (part 1, 5 mg (N = 6)) | TEAE Headache (part 1, 5 mg (N = 6)) | TEAE Hematoma (part 1, 5 mg (N = 6)) | TEAE Hyperhidrosis (part 1, 5 mg (N = 6)) | TEAE Hypoesthesia (part 1, 5 mg (N = 6)) | TEAE Hypogeusia (part 1, 5 mg (N = 6)) | TEAE Nausea (part 1, 5 mg (N = 6)) | TEAE Paresthesia (part 1, 5 mg (N = 6)) | TEAE Pruritus (part 1, 5 mg (N = 6)) | TEAE Rhinitis (part 1, 5 mg (N = 6)) | TEAE Thermal burn (part 1, 5 mg (N = 6)) | TEAE Thermohypoesthesia (part 1, 5 mg (N = 6)) | TEAE Agusia (part 1, 10 mg (N = 6)) | TEAE Back pain (part 1, 10 mg (N = 6)) | TEAE Burning sensation (part 1, 10 mg (N = 6)) | TEAE Chills (part 1, 10 mg (N = 6)) | TEAE Dysgeusia (part 1, 10 mg (N = 6)) | TEAE Fatigue (part 1, 10 mg (N = 6)) | TEAE Feeling cold (part 1, 10 mg (N = 6)) | TEAE Feeling hot (part 1, 10 mg (N = 6)) | TEAE Hematoma (part 1, 10 mg (N = 6)) | TEAE Hypoesthesia (part 1, 10 mg (N = 6)) | TEAE Hypogeusia (part 1, 10 mg (N = 6)) | TEAE Thermal burn (part 1, 10 mg (N = 6)) | TEAE Agusia (part 1, 15 mg (N = 6)) | TEAE Back pain (part 1, 15 mg (N = 6)) | TEAE Burning sensation (part 1, 15 mg (N = 6)) | TEAE Chills (part 1, 15 mg (N = 6)) | TEAE Fatigue (part 1, 15 mg (N = 6)) | TEAE Headache (part 1, 15 mg (N = 6)) | TEAE Hematoma (part 1, 15 mg (N = 6)) | TEAE Hypoesthesia (part 1, 15 mg (N = 6)) | TEAE Nausea (part 1, 15 mg (N = 6)) | TEAE Rhinitis (part 1, 15 mg (N = 6)) | TEAE Thermal burn (part 1, 15 mg (N = 6)) | TEAE Agusia (part 1, 15 mg R (N = 6)) | TEAE Back pain (part 1, 15 mg R (N = 6)) | TEAE Burning sensation (part 1, 15 mg R (N = 6)) | TEAE Chills (part 1, 15 mg R (N = 6)) | TEAE Dizziness (part 1, 15 mg R (N = 6)) | TEAE Dizziness postural (part 1, 15 mg R (N = 6)) | TEAE Dysgeusia (part 1, 15 mg R (N = 6)) | TEAE Fatigue (part 1, 15 mg R (N = 6)) | TEAE Headache (part 1, 15 mg R (N = 6)) | TEAE Hematoma (part 1, 15 mg R (N = 6)) | TEAE Hyperhidrosis (part 1, 15 mg R (N = 6)) | TEAE Hypogeusia (part 1, 15 mg R (N = 6)) | TEAE Nausea (part 1, 15 mg R (N = 6)) | TEAE Pruritus (part 1, 15 mg R (N = 6)) | TEAE Rhinitis (part 1, 15 mg R (N = 6)) | TEAE Thermal burn (part 1, 15 mg R (N = 6)) | TEAE Agusia (part 1, 30 mg (N = 5))
